In data set [1] the test system is MS2 coat protein. The experiment in a line: apparent Kd, MS2 coat protein; higher = weaker binding; RNA-MaP array; theophylline 2 mM where present. In a few lines: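 Each design was made on Illumina sequencing-chip clusters by stalled E. coli RNA polymerase and titrated with SNAP-549-labelled MS2 coat protein from 0.7 or 1.5 nM, doubling to 3 µM, in the absence and then the presence of constant ligand. The buffer was 100 mM Tris-HCl pH 7.5, 80 mM KCl, 4 mM MgCl2, BSA, DTT, yeast tRNA and Tween-20. The apparent Kd is the median of filtered per-cluster fits of binding curves, with green signal normalised to red-channel RNA signal and control-cluster median Fmax.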

The subject of data set [2] is MS2 coat protein. The experiment in a line: apparent Kd, MS2 coat protein; higher = weaker binding; RNA-MaP array. In a few lines: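 Incubations were done at room temperature with fluorescently labeled MS2 coat protein at 1.5 nM to 3 μM and designed RNAs transcribed on an Illumina sequencing chip from sequenced DNA templates, with or without input ligand. Apparent Kd is the median of binding curves fitted for each cluster. Designs with fewer than 10 measured clusters were excluded.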

Setting [3] is: designed as: OFF switch for theophylline, no ligand.
Where [4] appears, read: ligand present: theophylline, designed as: OFF switch for theophylline.
Where [5] appears, read: designed as: ON switch for theophylline, no ligand.
The mark [6] stands for this setting: ligand present: theophylline, designed as: ON switch for theophylline.
Where [7] appears, read: designed as: ON switch for flavin mononucleotide, no ligand.
Setting [8] is: ligand present: flavin mononucleotide, designed as: ON switch for flavin mononucleotide.
[9] abbreviates: designed as: OFF switch for flavin mononucleotide, no ligand.
Where [10] appears, read: ligand present: flavin mononucleotide, designed as: OFF switch for flavin mononucleotide.

The results in this text go back to the EternaBench riboswitch data.

With “AGCGAUAUGCAUGAUACCAGCUACAUGAGGAUCACCCAUGUGCGUCAGAAAUGACUGUGUAGCCCUUGGCAGCAUAAAGCAUGUA”, the “apparent Kd” value in the data set on MS2 coat protein [1] (setting [3]) came out at 0.0451 µM; in the data set on MS2 coat protein [1] (setting [4]), 0.0872 µM.

Regarding “UCCUCCUCCGCAAGGAGGAGGAGUUGCGAUACCAGCACGGAAACGUGCCCUUGGCAGCGCACAUGAGGAUCACCCAUGUCAUGUU”, the “apparent Kd” value with MS2 coat protein [1] (setting [3]) is 0.018 µM; with MS2 coat protein [1] (setting [4]), 0.024 µM.

In the case of “UGACAUUGCUGCGAUACCAGACAUGAGGAUCACCCAUGUACCAAGGUAACCGAAAGGCAUGUCCCUUGGCAGCGCAGCAAUGUCU”, the “apparent Kd” value with MS2 coat protein [1] (setting [3]) came to 0.0115 µM; with MS2 coat protein [1] (setting [4]), 0.197 µM.

Take “AAACAUUGCUCAGAUACCAGACAUGAGGAUCACCCAUGUACCAAGGUAAAGAAAUAACGUGUCCCUUGGCAGCUGAGCAAUGAAA”: the “apparent Kd” value turned out to be 0.0102 µM in the data set with MS2 coat protein [1] (setting [3]) and 0.109 µM with MS2 coat protein [1] (setting [4]).

For “AUCGUACCUCAUGAUACCAGCAUGUGAUCAUAACAUGAGGAUCACCCAUGUAAUCAGUGAUGCCCUUGGCAGCGUAGUCGAUACA”, the “apparent Kd” value in the data set on MS2 coat protein [1] (setting [5]) came to 0.136 µM; in the data set on MS2 coat protein [1] (setting [6]), 0.063 µM.

As for “AGAAUACAUGUUUUAAUACGGAAAACUGAUACCAGUGUAUCUAUUCACCCUUGGCAGCAGAGACAUGAGGAUCACCCAUGUAUUA”, the results for the “apparent Kd” value with MS2 coat protein [1] (setting [5]) and in the data set on MS2 coat protein [1] (setting [6]) were 0.0413 µM and 0.0286 µM, respectively.

Take “CAAAACCUUACAGAUACCAGCACAUGAGGAUCACCCAUGUAUUGGACACUUCGCUCAUCGUGCCCUUGGCAGCUGUGGGACGAGG”: the results for the “apparent Kd” value in the data set on MS2 coat protein [1] (setting [3]) and in the data set on MS2 coat protein [1] (setting [4]) were 0.0787 µM and 0.175 µM, respectively.

“UCGUGUGUUUCGGAUACCAGUGAAAUCGAUACAUGAGGAUCACCCAUGUGAGAGGAUGUACACCCUUGGCAGCUGGCUGUAGCGG”: the “apparent Kd” value in the data set on MS2 coat protein [1] (setting [5]) was determined as 0.0479 µM; in the data set on MS2 coat protein [1] (setting [6]), 0.0397 µM.

With “GCACGACAUGAGGAUCACCCAUGUGCAGAUACCAGUAGGAUAUCCUACCCUUGGCAGCUGAGUGGAUCCGGAGGACCAUGGGUAA”, the “apparent Kd” value with MS2 coat protein [1] (setting [5]) worked out at 0.038 µM; in the data set with MS2 coat protein [1] (setting [6]), 0.0826 µM.

For “UCUUGAGUUUCGGAUACCAGUGUUGUCGAUACAUGAGGAUCACCCAUGUUAGAGGAUGUACACCCUUGGCAGCCGGCUGUGGCGG”, the “apparent Kd” value with MS2 coat protein [1] (setting [5]) amounted to 0.0207 µM; in the data set on MS2 coat protein [1] (setting [6]), 0.013 µM.

In the case of “UUCAAAGGGAACGGUGCUGGUGACAGAGAUACCAGCGCGGUAACGCGCCCUUGGCAGCUCAGAACAUGAGGAUCACCCAUGUAAU”, the “apparent Kd” value with MS2 coat protein [1] (setting [3]) turned out to be 0.0136 µM; with MS2 coat protein [1] (setting [4]), 0.0502 µM.

In the case of “ACACAUGAGGAUCACCCAUGUCCAAUAGAUACCAGUGAUACAGUGCACCCUUGGCAGCUGUUACUGAGUAAUGGUUCCCUCGGAA”, the “apparent Kd” value is 0.0366 µM in the data set with MS2 coat protein [1] (setting [5]) and 0.046 µM in the data set with MS2 coat protein [1] (setting [6]).

As to “AAGGUGAUCCCAGAUACCAGCCUAACAUGAGGAUCACCCAUGUUUGGGACGAAAGUCCCAGGCCCUUGGCAGCUGGGUUGCCAAG”, the “apparent Kd” value with MS2 coat protein [1] (setting [5]) turned out to be 0.225 µM; in the data set with MS2 coat protein [1] (setting [6]), 0.0303 µM.

For the sequence “AAGGUGAUCCUCGAUACCAGCUCAACAUGAGGAUCACCCAUGUAAGCCUGGAAACAGGCGAGCCCUUGGCAGCGAGUUACAUCAA”, the “apparent Kd” value in the data set with MS2 coat protein [1] (setting [5]) worked out at 0.0621 µM; in the data set on MS2 coat protein [1] (setting [6]), 0.0178 µM.

For the sequence “UAACAUGAGGAUCACCCAUGUAUAGUCGAUACCAGCUCUGUCUAGAGCCCUUGGCAGCGACACUGGUAUCCAUGGGUGUGGAUAC”, the “apparent Kd” value in the data set on MS2 coat protein [1] (setting [5]) is 0.108 µM; with MS2 coat protein [1] (setting [6]), 0.0561 µM.

Take “UGUAACAUGAGGAUCACCCAUGUGCACGAUACCAGCUUAUUGGUAGGCCCUUGGCAGCGUAUUCGGAAGAUGUAUAAUAUAUAUC”: the “apparent Kd” value in the data set with MS2 coat protein [1] (setting [5]) is 0.0134 µM; in the data set on MS2 coat protein [1] (setting [6]) it was 0.0133 µM.

With “AGAGGUGCAACAGAUACCAGUCUACCGUACCUCAGAGAACAUGAGGAUCACCCAUGUAUAGACCCUUGGCAGCUGAUGUUAUUCA”, the figures for the “apparent Kd” value with MS2 coat protein [1] (setting [3]) and in the data set with MS2 coat protein [1] (setting [4]) were 0.0223 µM and 0.079 µM, respectively.

Regarding “AUUUACAUGGUCAUAUAUAUAUCGUCAGAUACCAGACUAGAUAUUGUCCCUUGGCAGCUGUUACAUGAGGAUCACCCAUGUUAUA”, the “apparent Kd” value came out at 0.23 µM in the data set on MS2 coat protein [1] (setting [3]) and 0.131 µM in the data set with MS2 coat protein [1] (setting [4]).

In the case of “UAUUUGGUGCGCGAGCGCUGGAUAAUUGAUACCAGUGAAGAAGAGCGCCCUUGGCAGCGAAUCCUAACAUGAGGAUCACCCAUGU”, the “apparent Kd” value with MS2 coat protein [1] (setting [5]) was found to be 0.037 µM; in the data set with MS2 coat protein [1] (setting [6]), 0.0421 µM.

For the sequence “UAUAUUGUGAUGGAUACCAGCAGAGAAAACGUUUAUCCUAACAUGAGGAUCACCCAUGUAUGCCCUUGGCAGCUGUUGUGGUAUA”, the “apparent Kd” value in the data set with MS2 coat protein [1] (setting [4]) was 0.0444 µM.

Consider “AUAUUACAUGUUAUUAUACGGUAUACUGAUACCAGUGUUUCUAUUCACCCUUGGCAGCAGCAACAUGAGGAUCACCCAUGUAUUA”, for which the figures for the “apparent Kd” value in the data set with MS2 coat protein [1] (setting [5]) and in the data set with MS2 coat protein [1] (setting [6]) were 0.0167 µM and 0.0169 µM, respectively.

Regarding “AGCCCUGUACUAGAUACCAGCUACAUGAGGAUCACCCAUGUACGAUAAGACUGUCCAUGUAGCCCUUGGCAGCUGCUCGCAUGUA”, the entries for the “apparent Kd” value with MS2 coat protein [1] (setting [3]) and in the data set on MS2 coat protein [1] (setting [4]) were 0.0306 µM and 0.0688 µM, respectively.

Take “AACUGGGUUCGUGAUACCAGCUCACACAUGAGGAUCACCCAUGUAGUGGGUAAAAUGUGGAGCCCUUGGCAGCACUGUGACCACG”: the “apparent Kd” value was 0.0132 µM in the data set with MS2 coat protein [1] (setting [3]) and 0.0607 µM in the data set on MS2 coat protein [1] (setting [4]).

Turning to “ACAUGAAGAACAGCGGUGGGCGCGCUCGAUACCAGUAUUUUAAACUACCCUUGGCAGCGACAUGAGGAUCACCCAUGUGAGAUGA”, the “apparent Kd” value was determined as 0.0182 µM in the data set on MS2 coat protein [1] (setting [3]) and 0.0357 µM in the data set on MS2 coat protein [1] (setting [4]).

On to “GAUGAACUAUAUGAUACCAGACAACAUGAGGAUCACCCAUGUGAAAGUCGUCCUCUGCCUGUCCCUUGGCAGCGUAUAGUUUAUC”, for which the “apparent Kd” value in the data set on MS2 coat protein [1] (setting [3]) came to 0.0504 µM; in the data set with MS2 coat protein [1] (setting [4]), 0.168 µM.

Regarding “UGUUUGGUGCGCGAGUGUUGGAUAAUUGAUACCAGUGUAGAAGAGCGCCCUUGGCAGCGAAUCCUAACAUGAGGAUCACCCAUGU”, the “apparent Kd” value in the data set with MS2 coat protein [1] (setting [5]) came out at 0.04 µM; in the data set with MS2 coat protein [1] (setting [6]) it was 0.0573 µM.

Regarding “GCAUGACAUGAGGAUCACCCAUGUGAAUUGUAGGAAGGAUAUAAUACUUGAUCCGCUGUCUUAGAAGGUCCAUAAU”, the “apparent Kd” value in the data set on MS2 coat protein [2] (setting [7]) is 0.0286 µM; in the data set with MS2 coat protein [2] (setting [8]) it was 0.0196 µM.

Consider “UCGGACCGAGGAUAUACAGUUCGUGAAGGUAAGAUACACAGACAUGAGGAUCACCCAUGUAGAAGGCGGAGUCC”, for which the “apparent Kd” value in the data set on MS2 coat protein [2] (setting [9]) is 0.0121 µM; with MS2 coat protein [2] (setting [10]), 0.0156 µM.

In the case of “UACCGAGGGACAGGAUAUUGAGCAUGCCUCGCCCAAGAAGGGUCUUCUGGAGUGACUUAUAACAUGAGGAUCACCCAUGUGAUC”, the “apparent Kd” value stood at 0.41 µM with MS2 coat protein [2] (setting [9]) and 0.262 µM in the data set with MS2 coat protein [2] (setting [10]).

With “UUAUAAGCACCUGAUACCAGUAUGAACCCGUACAUGAGGAUCACCCAUGUUAAUUUCUAUUACCCUUGGCAGCAGCCUUUUUCCU”, the “apparent Kd” value worked out at 0.0194 µM in the data set on MS2 coat protein [2] (setting [5]) and 0.0176 µM in the data set with MS2 coat protein [2] (setting [6]).

As to “ACUAGUAGGCAAGGAUAUGGCCUCAUAAGAUAGCCAGAAGGUGCUACGGACAUGAGGAUCACCCAUGUGCAGCUCGUACGGUGG”, the “apparent Kd” value with MS2 coat protein [2] (setting [7]) came to 0.367 µM; in the data set with MS2 coat protein [2] (setting [8]), 0.155 µM.

Consider “GACCAACAUGAGGAUCACCCAUGUCGAGUUGGAAGUUUUACGAGAAGGAUCCUCCUGCCGAGCGGAUAGGAUAUCGAAACGGAC”, for which the entries for the “apparent Kd” value in the data set on MS2 coat protein [2] (setting [9]) and with MS2 coat protein [2] (setting [10]) were 0.0115 µM and 0.00893 µM, respectively.

Consider “CUCUCGGCAGGAUAUCGGCAGAUAAACAUGAGGAUCACCCAUGUGUUCUUAAAAUUCCGUCGAGAAGGGCCGCGAU”, for which the “apparent Kd” value with MS2 coat protein [2] (setting [9]) was determined as 0.00468 µM; in the data set on MS2 coat protein [2] (setting [10]), 0.00516 µM.

On to “AAUCUCUCUGCAGGAUAUGGUCGCUGAGCUACUCCAGAAGGGCAGUGAGUAAGAUCGUCAGACAUGAGGAUCACCCAUGUAUUU”, for which the “apparent Kd” value with MS2 coat protein [2] (setting [9]) turned out to be 0.0358 µM; with MS2 coat protein [2] (setting [10]) it was 0.0309 µM.

“AAAAUACAUGAGGAUCACCCAUGUGCUUUCUAUUCAGGAUAUGGUGGUACAGUGGACAUACCAGAAGGGAAUGAAA”: the “apparent Kd” value with MS2 coat protein [2] (setting [7]) stood at 0.0111 µM; in the data set on MS2 coat protein [2] (setting [8]) it was 0.00834 µM.

The term apparent Kd denotes a dissociation constant that holds for the conditions of the assay.
